Data reported in ChEMBL document CHEMBL1145782, “Systematic development of high affinity bis(ammonio)alkane-type allosteric enhancers of muscarinic ligand binding” (J Med Chem, 2003).

Tests used:
[1] = molecular target: T1, Muscarinic acetylcholine receptor M2 (Sus scrofa) (UniProt P06199); experiment: Tested for binding of [3H]N-methylscopolamine ([3H]NMS) at porcine heart ventricle muscarinic acetylcholine receptor M2 expressed as -logKa.
T1 sequence (whole entry): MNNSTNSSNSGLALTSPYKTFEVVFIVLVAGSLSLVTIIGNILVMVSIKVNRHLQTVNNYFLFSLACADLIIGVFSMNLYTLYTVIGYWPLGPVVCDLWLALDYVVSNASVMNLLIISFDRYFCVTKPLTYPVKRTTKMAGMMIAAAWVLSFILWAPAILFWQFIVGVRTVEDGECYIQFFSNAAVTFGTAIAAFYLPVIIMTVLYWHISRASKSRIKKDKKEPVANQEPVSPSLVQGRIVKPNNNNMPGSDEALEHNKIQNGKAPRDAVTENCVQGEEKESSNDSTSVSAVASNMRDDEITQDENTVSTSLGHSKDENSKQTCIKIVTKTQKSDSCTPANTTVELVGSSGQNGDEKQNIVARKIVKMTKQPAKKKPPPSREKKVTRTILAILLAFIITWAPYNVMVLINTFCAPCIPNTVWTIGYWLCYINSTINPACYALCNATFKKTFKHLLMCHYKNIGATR
Method in brief: (§1)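 Pig heart ventricle homogenates in 2.7 mM MgHPO4, 45 mM Tris-HCl, pH 7.3, 37 °C; [3H]NMS 0.20 nM with increasing test compound concentrations; incubation 180–530 min, calculated to reach equilibrium. Nonspecific binding with 1 μM atropine; bound label separated by rapid vacuum filtration onto glass filters and counted by liquid scintillation. Affinities for free and NMS-occupied receptor derived from binding curves.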

[2] = molecular target: T1, Muscarinic acetylcholine receptor M2 (Sus scrofa); experiment: Cooperativity factor pAlpha at porcine heart ventricle muscarinic acetylcholine receptor M2.; method in brief: as §1
[3] = molecular target: T1, Muscarinic acetylcholine receptor M2 (Sus scrofa); experiment: Binding affinity for [3H]NMS-occupied muscarinic acetylcholine receptor M2 from porcine heart ventricle.; method in brief: as §1
[4] = molecular target: T2, Muscarinic acetylcholine receptor M2 (Sus scrofa, UniProt P06199); experiment: Effective concentration required to inhibit dissociation of [3H]NMS from porcine heart ventricles muscarinic acetylcholine receptor M2.
T2 sequence (P06199 whole entry): T1 sequence (whole entry)
Method in brief: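 [3H]NMS dissociation in pig heart ventricle homogenates, Mg/Tris buffer pH 7.3, 37 °C. Membranes equilibrated 30 min with 0.2 nM [3H]NMS, then 1 μM atropine added alone or with various test compound concentrations. Either complete time courses over 120 min or two-point measurement (0 and 10 min); monoexponential apparent k-1 by nonlinear regression; filtration and scintillation counting.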

| Structure (SMILES) | -logKa [1] | pAlpha [2] | p alphaKa [3] | EC50 [4] |
| --- | --- | --- | --- | --- |
| Cc1ccc2c(c1)C(=O)N(CCC[N+](C)(C)CCCCCC[N+](C)(C)CCCN1C(=O)c3ccc(C)cc3C1=O)C2=O | 7.08 | -0.33 | 6.75 | 170 nM |
| C[N+](C)(CCCCCC[N+](C)(C)CCCN1C(=O)c2cc(Cl)c(Cl)cc2C1=O)CCCN1C(=O)c2cc(Cl)c(Cl)cc2C1=O | 6.83 | -0.29 | 6.57 | 229 nM |
| C[N+](C)(CCCCCC[N+](C)(C)CCCN1C(=O)c2cc(F)c(F)cc2C1=O)CCCN1C(=O)c2ccccc2C1=O | 6.68 | -0.37 | 6.31 | 457 nM |
| C[N+](C)(CCCCCC[N+](C)(C)CCCN1C(=O)c2nccnc2C1=O)CCCN1C(=O)c2ccccc2C1=O | 6.25 | -0.59 | 5.66 | 1620 nM |
| C[N+](C)(CCCCCC[N+](C)(C)CCCN1C(=O)C2C3c4ccccc4C(c4ccccc43)C2C1=O)CCCN1C(=O)C2C3c4ccccc4C(c4ccccc43)C2C1=O (stereo not given) | 8.12 | -1.38 | 6.74 | 398 nM |
| C[N+](C)(CCCCCC[N+](C)(C)CCCN1C(=O)c2ccccc2C1=O)CCCN1C(=O)c2ccccc2C1=O | 6.19 | -0.47 | 5.73 | 1350 nM |
| Cc1ccc2c(c1)C(=O)N(CCC[N+](C)(C)CCCCCC[N+](C)(C)CCCN1C(=O)c3ccccc3C1=O)C2=O | 6.73 | -0.31 | 6.42 | 324 nM |
| C[N+](C)(CCCCCC[N+](C)(C)CCCN1C(=O)c2cc(F)c(F)cc2C1=O)CCCN1C(=O)c2cc(F)c(F)cc2C1=O | 6.47 | -0.39 | 6.08 | 741 nM |
| C[N+](C)(CCCCCC[N+](C)(C)CCCN1C(=O)C2C3c4ccccc4C(c4ccccc43)C2C1=O)CCCN1C(=O)c2ccccc2C1=O (stereo not given) | 7.78 | -1.21 | 6.56 | 204 nM |
| C[N+](C)(CCCCCC[N+](C)(C)CCCN1C(=O)c2nccnc2C1=O)CCCN1C(=O)c2nccnc2C1=O | 5.44 | -0.44 | 5 | 6310 nM |
| C[N+](C)(CCCCCC[N+](C)(C)CCCN1C(=O)c2ccc(C(F)(F)F)cc2C1=O)CCCN1C(=O)c2ccccc2C1=O | 6.32 | -0.21 | 6.12 | 501 nM |
| C[N+](C)(CCCCCC[N+](C)(C)CCCN1C(=O)c2cc3ccccc3cc2C1=O)CCCN1C(=O)c2ccccc2C1=O | 7.27 | -0.47 | 6.8 | 145 nM |
| C[N+](C)(CCCCCC[N+](C)(C)CCCN1C(=O)c2ccc(C(F)(F)F)cc2C1=O)CCCN1C(=O)c2ccc(C(F)(F)F)cc2C1=O | 6.37 | -0.22 | 6.15 | 447 nM |
| CC(C)(C)c1ccc2c(c1)C(=O)N(CCC[N+](C)(C)CCCCCC[N+](C)(C)CCCN1C(=O)c3ccc(C(C)(C)C)cc3C1=O)C2=O | 7.38 | -0.89 | 6.49 | 302 nM |
| CC(C)(C)c1ccc2c(c1)C(=O)N(CCC[N+](C)(C)CCCCCC[N+](C)(C)CCCN1C(=O)c3ccccc3C1=O)C2=O | 7.25 | -0.81 | 6.43 | 309 nM |
| C[N+](C)(CCCCCC[N+](C)(C)CCCN1C(=O)c2cc(Cl)c(Cl)cc2C1=O)CCCN1C(=O)c2ccccc2C1=O | 7.08 | -0.17 | 6.9 | 115 nM |
| Cc1ccc2c(c1)C(=O)N(CCC[N+](C)(C)CCCCCC[N+](C)(C)CC(C)(C)CN1C(=O)c3ccc(C)cc3C1=O)C2=O | 7.41 | 0.03 | 7.44 | 36.3 nM |
| C[N+](C)(CCCCCC[N+](C)(C)CCCN1C(=O)c2cc3ccccc3cc2C1=O)CCCN1C(=O)c2cc3ccccc3cc2C1=O | 7.62 | -0.85 | 6.77 | 204 nM |

Results, then the compound that gave them:

| -logKa [1] | pAlpha [2] | p alphaKa [3] | EC50 [4] | Structure (SMILES) |
| --- | --- | --- | --- | --- |
| 7.41 | 0.56 | 7.97 | 18.6 nM | CC(C)(CN1C(=O)c2ccccc2C1=O)C[N+](C)(C)CCCCCC[N+](C)(C)CC(C)(C)CN1C(=O)c2cccc3cccc(c23)C1=O |
| 7.2 | -0.13 | 7.07 | 70.8 nM | Cc1ccc2c(c1)C(=O)N(CCC[N+](C)(C)CCCCCC[N+](C)(C)CC(C)(C)CN1C(=O)c3ccccc3C1=O)C2=O |
| 7.26 | 0.19 | 7.45 | 55 nM | Cc1ccc2c(c1)C(=O)N(CC(C)(C)C[N+](C)(C)CCCCCC[N+](C)(C)CCCN1C(=O)c3ccccc3C1=O)C2=O |
| 6.9 | -0.04 | 6.86 | 135 nM | CC(C)(CN1C(=O)c2ccccc2C1=O)C[N+](C)(C)CCCCCC[N+](C)(C)CCCN1C(=O)c2ccccc2C1=O |
| 7.9 | 0.29 | 8.19 | 14.1 nM | Cc1ccc2c(c1)C(=O)N(CC(C)(C)C[N+](C)(C)CCCCCC[N+](C)(C)CC(C)(C)CN1C(=O)c3cccc4cccc(c34)C1=O)C2=O |
| 7.21 | 0.17 | 7.38 | 46.8 nM | Cc1ccc2c(c1)C(=O)N(CC(C)(C)C[N+](C)(C)CCCCCC[N+](C)(C)CC(C)(C)CN1C(=O)c3ccc(C)cc3C1=O)C2=O |
| 7.28 | -0.005 | 7.28 | 52.5 nM | CC(C)(CN1C(=O)c2ccccc2C1=O)C[N+](C)(C)CCCCCC[N+](C)(C)CCCN1C(=O)c2cccc3cccc(c23)C1=O |
| 8.11 | -0.28 | 7.83 | 13.8 nM | C[N+](C)(CCCCCC[N+](C)(C)CCCN1C(=O)c2cccc3cccc(c23)C1=O)CCCN1C(=O)c2cccc3cccc(c23)C1=O |
| 8.29 | 0.37 | 8.66 | 4.37 nM | CC(C)(CN1C(=O)c2cccc3cccc(c23)C1=O)C[N+](C)(C)CCCCCC[N+](C)(C)CCCN1C(=O)c2ccccc2C1=O [NAPHMETHONIUM] |
| 6.73 | 0.17 | 6.9 | 120 nM | Cc1ccc2c(c1)C(=O)N(CC(C)(C)C[N+](C)(C)CCCCCC[N+](C)(C)CC(C)(C)CN1C(=O)c3ccccc3C1=O)C2=O |
| 7.24 | -0.2 | 7.04 | 115 nM | C[N+](C)(CCCCCC[N+](C)(C)CCCN1C(=O)c2cccc3cccc(c23)C1=O)CCCN1C(=O)c2ccccc2C1=O |
| 7.48 | -0.04 | 7.44 | 36.3 nM | Cc1ccc2c(c1)C(=O)N(CC(C)(C)C[N+](C)(C)CCCCCC[N+](C)(C)CCCN1C(=O)c3cccc4cccc(c34)C1=O)C2=O |
| 7.9 | 0.32 | 8.23 | 7.59 nM | Cc1ccc2c(c1)C(=O)N(CCC[N+](C)(C)CCCCCC[N+](C)(C)CC(C)(C)CN1C(=O)c3cccc4cccc(c34)C1=O)C2=O |
| 8.01 | -0.22 | 7.79 | 25.1 nM | Cc1ccc2c(c1)C(=O)N(CCC[N+](C)(C)CCCCCC[N+](C)(C)CCCN1C(=O)c3cccc4cccc(c34)C1=O)C2=O |
| 7.08 | -0.21 | 6.87 | 178 nM | CC(C)(CN1C(=O)c2ccccc2C1=O)C[N+](C)(C)CCCCCC[N+](C)(C)CC(C)(C)CN1C(=O)c2ccccc2C1=O |
| 8.07 | 0.17 | 8.24 | 7.76 nM | CC(C)(CN1C(=O)c2cccc3cccc(c23)C1=O)C[N+](C)(C)CCCCCC[N+](C)(C)CCCN1C(=O)c2cccc3cccc(c23)C1=O |
| 7.51 | 0.53 | 8.04 | 8.51 nM | CC(C)(CN1C(=O)c2cccc3cccc(c23)C1=O)C[N+](C)(C)CCCCCC[N+](C)(C)CC(C)(C)CN1C(=O)c2cccc3cccc(c23)C1=O |
